Assay results: ChEMBL document CHEMBL4699390, “Chromone and donepezil hybrids as new multipotent cholinesterase and monoamine oxidase inhibitors for the potential treatment of Alzheimer''s disease” (RSC Med Chem, 2020)
pIC50: −log10 of the molar value. The source made the active and inactive calls. The rule behind the calls is not given here.

Experiments:
[1] = biological target: Cholinesterase (Equus caballus, UniProt P81908); assay: Inhibition of equine serum BuChE using butyrylthiocholine iodide as substrate preincubated with enzyme for 6 mins followed by substrate addition and measured for 180 secs by Ellman's method
Method in brief: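 Ellman assay. Enzyme at 0.12 U/mL in 50 mM Tris-HCl pH 8.0 with 0.1% w/v BSA, plus 1.5 mM DTNB, preincubated with compound (0.001-100 μM, diluted from DMSO stock into Tris buffer with MgCl₂/NaCl) at 37 °C for 6 min. Then 15 mM butyrylthiocholine iodide was added, and absorbance at 405 nm was read at 0, 60, 120 and 180 s. IC50 from nonlinear regression of log concentration-response curves; at least three experiments in triplicate.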

[2] = biological target: T1, Amine oxidase [flavin-containing] B (Homo sapiens, UniProt P27338)
T1 sequence (P27338 whole entry): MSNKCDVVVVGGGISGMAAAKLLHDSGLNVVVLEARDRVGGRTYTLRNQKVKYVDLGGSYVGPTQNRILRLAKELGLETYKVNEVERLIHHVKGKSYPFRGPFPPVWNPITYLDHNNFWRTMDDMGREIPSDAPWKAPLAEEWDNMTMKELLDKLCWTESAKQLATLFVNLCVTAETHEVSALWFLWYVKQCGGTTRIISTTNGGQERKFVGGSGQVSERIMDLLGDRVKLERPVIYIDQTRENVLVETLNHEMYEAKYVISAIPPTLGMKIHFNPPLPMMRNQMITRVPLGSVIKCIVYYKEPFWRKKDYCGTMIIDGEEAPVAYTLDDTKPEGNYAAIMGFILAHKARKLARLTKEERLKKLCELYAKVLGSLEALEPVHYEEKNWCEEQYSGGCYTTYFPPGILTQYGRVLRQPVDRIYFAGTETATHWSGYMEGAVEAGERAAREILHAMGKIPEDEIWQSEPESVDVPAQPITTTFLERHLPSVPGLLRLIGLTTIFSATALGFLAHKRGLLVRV

[3] = biological target: Acetylcholinesterase (Electrophorus electricus, UniProt O42275); assay: Inhibition of electric eel AChE using acetylthiocholine iodide as substrate preincubated with enzyme for 6 mins followed by substrate addition and measured for 180 secs by Ellman's method
[4] = Selectivity index, ratio of IC50 for equine serum BuChE to IC50 for electric eel AChE by Ellman's method
[5] = species on record: Homo sapiens; assay: Selectivity for recombinant human MAO-B over recombinant human MAO-A
[6] = biological target: T2, Amine oxidase [flavin-containing] A (Homo sapiens, UniProt P21397); assay: Inhibition of recombinant human MAO- A using p-tyramine as substrate at 100 uM preincubated with enzyme for 15 mins followed incubation with substrate for 20 mins by Amplex red reagent based fluorescence based analysis relative to control; settings: time 35 min
T2 sequence (P21397 whole entry): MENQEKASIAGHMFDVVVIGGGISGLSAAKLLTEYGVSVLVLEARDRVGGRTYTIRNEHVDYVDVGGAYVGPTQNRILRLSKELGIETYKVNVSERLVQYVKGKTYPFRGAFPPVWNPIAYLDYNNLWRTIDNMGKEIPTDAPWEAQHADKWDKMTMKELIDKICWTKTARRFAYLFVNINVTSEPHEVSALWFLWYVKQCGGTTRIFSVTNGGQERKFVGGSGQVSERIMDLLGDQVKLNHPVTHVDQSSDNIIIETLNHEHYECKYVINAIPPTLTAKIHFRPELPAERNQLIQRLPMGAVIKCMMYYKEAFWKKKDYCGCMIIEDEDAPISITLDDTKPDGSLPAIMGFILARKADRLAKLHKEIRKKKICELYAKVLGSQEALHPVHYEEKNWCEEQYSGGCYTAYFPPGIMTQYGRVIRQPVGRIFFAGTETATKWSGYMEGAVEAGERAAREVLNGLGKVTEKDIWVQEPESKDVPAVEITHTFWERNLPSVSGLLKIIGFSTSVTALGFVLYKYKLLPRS
Method in brief: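 Human MAO-A (1.1 µg protein, activity set to oxidize 165 pmol p-tyramine/min) was preincubated with compound in 0.05 M potassium phosphate pH 7.4 at 37 °C for 15 min in the dark. The reaction was started with 2 mM p-tyramine, 2 U/mL HRP and 200 µM Amplex Red for 20 min at 37 °C. Fluorescence was read at ex 545/em 590 nm, and inhibition was calculated against the uninhibited control after background subtraction.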

[7] = in vitro; settings: PAMPA
[8] = biological target: Cholinesterase (Equus caballus) (UniProt P81908); assay: Competitive inhibition of equine serum BuChE […] using varying concentrations of butyrylthiocholine iodide as substrate at 2.6 to 10.5 uM by Lineweaver-burk plot analysis; settings: dose microM 2.6-10.5
[9] = biological target: T1, Amine oxidase [flavin-containing] B; assay: Competitive inhibition of recombinant human MAO-B using varying concentration of p-tyramine as substrate at 0.13 to 0.54 uM by Lineweaver-burk plot analysis; settings: dose 0.13-0.54 µM
Method in brief: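 Preincubation-free kinetic run with human MAO-B: initial oxidation rates of p-tyramine measured at six substrate concentrations without inhibitor and with three inhibitor concentrations (0.54, 0.27, 0.13 μM). Activity was read by the Amplex Red/horseradish peroxidase fluorescence method. Plots were fitted by weighted least-squares analysis, assuming the variance of v is a constant percentage of v.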

[10] = biological target: T2, Amine oxidase [flavin-containing] A; assay: Inhibition of recombinant human MAO- A using p-tyramine as substrate preincubated with enzyme for 15 mins followed incubation with substrate for 20 mins by Amplex red reagent based fluorescence based analysis
[11] = biological target: Acetylcholinesterase (Electrophorus electricus) (UniProt O42275); assay: Mixed-type inhibition of electric eel AChE using varying concentration of acetylthiocholine iodide as substrate at 0.185 to 0.74 uM by Lineweaver-burk plot analysis; settings: dose microM 0.185-0.74
[12] = tested on: PC-12; assay: Cytotoxicity against rat PC12 cells assessed as cell viability at 1 to 50 uM measured after 24 hrs by MTT assay; type: cell-based; settings: pc-12, 24 h, dose 1-50 µM
Method in brief: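 PC12 cells were grown at 37 °C, 5% CO₂ in DMEM with 10% bovine calf serum and penicillin/streptomycin, then seeded at 10,000 cells/well. At the required confluence they were switched to serum-free medium with compound for 24 h. Viability was read by MTT (4 h at 37 °C), with formazan dissolved in DMSO.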

Chain of Acetylcholinesterase (O42275 whole entry): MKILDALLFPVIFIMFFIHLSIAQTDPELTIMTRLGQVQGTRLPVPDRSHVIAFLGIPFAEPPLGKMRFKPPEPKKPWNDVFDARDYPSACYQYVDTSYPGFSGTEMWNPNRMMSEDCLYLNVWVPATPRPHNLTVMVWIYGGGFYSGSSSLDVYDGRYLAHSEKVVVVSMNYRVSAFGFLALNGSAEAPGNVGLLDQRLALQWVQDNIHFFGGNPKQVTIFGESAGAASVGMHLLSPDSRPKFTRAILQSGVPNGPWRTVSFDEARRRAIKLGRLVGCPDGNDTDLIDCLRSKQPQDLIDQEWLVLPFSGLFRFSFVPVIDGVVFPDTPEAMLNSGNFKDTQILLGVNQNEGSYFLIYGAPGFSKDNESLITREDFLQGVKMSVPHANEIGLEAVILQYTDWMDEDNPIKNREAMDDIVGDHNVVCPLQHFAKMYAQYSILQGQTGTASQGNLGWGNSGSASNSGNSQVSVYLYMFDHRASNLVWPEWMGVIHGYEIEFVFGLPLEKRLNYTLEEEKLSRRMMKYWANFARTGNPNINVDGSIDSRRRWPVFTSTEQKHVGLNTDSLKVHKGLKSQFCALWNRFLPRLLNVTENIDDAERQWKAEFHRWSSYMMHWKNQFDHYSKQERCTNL
Chain of Cholinesterase (P81908 whole entry): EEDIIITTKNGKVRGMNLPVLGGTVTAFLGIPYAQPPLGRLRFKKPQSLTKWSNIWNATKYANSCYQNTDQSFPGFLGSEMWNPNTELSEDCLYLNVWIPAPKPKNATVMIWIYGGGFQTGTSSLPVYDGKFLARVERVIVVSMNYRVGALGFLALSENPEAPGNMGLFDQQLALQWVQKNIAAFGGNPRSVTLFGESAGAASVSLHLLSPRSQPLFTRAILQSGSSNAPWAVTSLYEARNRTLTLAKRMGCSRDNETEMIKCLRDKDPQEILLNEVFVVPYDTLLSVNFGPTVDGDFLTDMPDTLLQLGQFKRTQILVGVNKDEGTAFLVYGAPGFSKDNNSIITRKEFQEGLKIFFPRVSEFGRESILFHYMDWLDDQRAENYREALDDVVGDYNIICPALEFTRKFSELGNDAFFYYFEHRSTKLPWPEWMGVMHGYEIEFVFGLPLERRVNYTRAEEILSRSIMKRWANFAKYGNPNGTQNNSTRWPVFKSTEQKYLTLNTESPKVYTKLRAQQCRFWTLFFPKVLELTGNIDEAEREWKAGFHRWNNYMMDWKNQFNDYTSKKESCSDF
Chain of Acetylcholinesterase (Electrophorus electricus) (O42275 24-633 limits assumed): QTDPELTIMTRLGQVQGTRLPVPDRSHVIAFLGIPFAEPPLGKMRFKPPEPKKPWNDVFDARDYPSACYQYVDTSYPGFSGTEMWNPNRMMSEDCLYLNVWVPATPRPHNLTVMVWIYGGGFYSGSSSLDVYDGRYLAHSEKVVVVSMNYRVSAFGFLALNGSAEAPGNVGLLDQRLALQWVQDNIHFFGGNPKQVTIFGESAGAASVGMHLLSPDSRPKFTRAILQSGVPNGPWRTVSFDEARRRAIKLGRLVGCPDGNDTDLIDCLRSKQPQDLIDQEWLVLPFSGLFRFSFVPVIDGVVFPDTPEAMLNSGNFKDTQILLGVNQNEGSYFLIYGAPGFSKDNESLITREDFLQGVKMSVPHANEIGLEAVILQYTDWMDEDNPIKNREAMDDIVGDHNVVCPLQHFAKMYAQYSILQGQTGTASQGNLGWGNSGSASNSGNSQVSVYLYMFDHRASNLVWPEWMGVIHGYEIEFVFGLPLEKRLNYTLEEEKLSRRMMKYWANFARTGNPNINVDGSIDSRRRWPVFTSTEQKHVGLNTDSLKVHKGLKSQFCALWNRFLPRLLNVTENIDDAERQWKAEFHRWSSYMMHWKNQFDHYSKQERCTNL
Chain of Cholinesterase (Equus caballus) (P81908 whole entry): as the sequence (P81908 whole entry) above

Structure (SMILES) | pIC50 [1] | pIC50 [2] | pIC50 [3] | Ratio IC50 [4] | Selectivity ratio [5] | inhibition at 100 µM [6] [%] | Papp at 16 h [7] [×10⁻⁶ cm/s] | inhibition [8] | inhibition (INH) [9] | pIC50 [10] | inhibition [11] | Activity [12]
O=C(NC1CCN(Cc2ccccc2)CC1)c1cc(=O)c2ccccc2o1 | 4.56 | 4.48 | 5.24 | 7.6 | > 3.1 | 29.7 |  |  |  |  |  | 
O=C(NC1CCN(Cc2ccccc2)CC1)c1coc2cc(Br)ccc2c1=O | 4.74 | 4.70 | 5.03 | 1.2 | > 5.1 | 31.6 |  |  |  |  |  | 
COc1ccc2occ(C(=O)NC3CCN(Cc4ccccc4)CC3)c(=O)c2c1 | 4.61 | 4.33 | 4.99 | 2.4 | > 2.1 | 7.5 |  |  |  |  |  | 
O=C(NC1CCN(Cc2ccccc2)CC1)c1coc2ccccc2c1=O | 4.73 | 4.75 | 5.53 | 6.3 | < 5.6 | 63.8 | 15.6 |  |  |  |  | 
Cc1ccc2occ(C(=O)NCCC3CCN(Cc4ccccc4)CC3)c(=O)c2c1 | 6.04 | 4.28 | 6.96 | 8.3 | > 1.9 | 30.6 |  |  |  |  |  | 
O=C(NCCC1CCN(Cc2ccccc2)CC1)c1coc2ccc(OCc3ccccc3)cc2c1=O | 5.28 | 6.57 | 6.43 | 14.2 | 247 |  | 5.4 | Active | Active | 4.17 | Active | Non-Toxic
COc1ccc2occ(C(=O)NCCC3CCN(Cc4ccccc4)CC3)c(=O)c2c1 | 6.35 | 4.95 | 7.48 | 13.7 | < 8.9 | 72.4 | 16.7 |  |  |  |  | Non-Toxic
Cc1ccc2occ(C(=O)NC3CCN(Cc4ccccc4)CC3)c(=O)c2c1 | 4.82 | 4.71 | 5.76 | 8.8 | > 5.1 | 48.1 |  |  |  |  |  | 
O=C(NCCC1CCN(Cc2ccccc2)CC1)c1coc2ccccc2c1=O | 6.22 | 4.45 | 7.16 | 8.7 | < 2.8 | 68.6 |  |  |  |  |  | 
O=C(NCCC1CCN(Cc2ccccc2)CC1)c1coc2ccc(Br)cc2c1=O | 5.93 | 4.58 | 6.98 | 11.3 | > 3.8 | 48.2 |  |  |  |  |  | 
O=C(NC1CCN(Cc2ccccc2)CC1)c1coc2ccc(Br)cc2c1=O | 5.02 | 4.64 | 5.80 | 6.1 | > 4.4 | 35.5 |  |  |  |  |  | 
COc1ccc2c(=O)c(C(=O)NC3CCN(Cc4ccccc4)CC3)coc2c1 | 5.01 | 4.54 | 5.80 | 6.2 | > 3.5 | 37.4 |  |  |  |  |  | 
O=C(NCCC1CCN(Cc2ccccc2)CC1)c1cc(=O)c2ccccc2o1 | 5.81 | 4.70 | 6.51 | 4.9 | > 4.9 | 29.5 |  |  |  |  |  | 
O=C(NCCC1CCN(Cc2ccccc2)CC1)c1coc2cc(Br)ccc2c1=O | 5.91 | 4.53 | 6.81 | 11.9 | > 3.4 | 30.3 |  |  |  |  |  | 
O=C(NC1CCN(Cc2ccccc2)CC1)c1coc2ccc(OCc3ccccc3)cc2c1=O | 4.91 | 7.46 | 5.73 | 6.7 | 211 |  | 4.6 |  |  | 4.94 |  | Non-Toxic
COc1ccc2c(=O)c(C(=O)NCCC3CCN(Cc4ccccc4)CC3)coc2c1 | 6.28 | 4.51 | 6.84 | 3.7 | > 3.2 | 32.4 |  |  |  |  |  | 
